Some results are limits rather than exact numbers.

Data set [1] deals with Human immunodeficiency virus 1. Put plainly: Antiviral activity against HIV1 3B infected in human MT4 cells assessed as inhibition of virus-induced cytopathic effect by MTT assay. It counts as functional, organism-based. To be noted: Human immunodeficiency virus 1, 3B. The essentials:
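HIV-1 IIIB stock titrated on MT-4 cells to set CCID50. MT-4 cells infected with 100–300 CCID50 in presence of five-fold serial drug dilutions. Viability read by MTT reduction to formazan, measured spectrophotometrically. EC50 is concentration giving 50% protection against viral CPE. Values are averages ± SD.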

Data set [2] is described as follows: Cytotoxicity against human MT4 cells by MTT assay. It is filed as cell-based. The method in brief:
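MT-4 cell viability read by MTT reduction to formazan by mitochondrial dehydrogenase, measured spectrophotometrically, across drug dilutions. CC50 is concentration reducing MT-4 viability by 50%. Values are averages ± SD.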
(Formazan colour is commonly taken as a measure of viable cells.)

In data set [3] the target is Human immunodeficiency virus type 1 integrase (Human immunodeficiency virus 1) (UniProt Q7ZJM1).
Sequence of Human immunodeficiency virus type 1 integrase (Human immunodeficiency virus 1) (Q7ZJM1 as listed by the source): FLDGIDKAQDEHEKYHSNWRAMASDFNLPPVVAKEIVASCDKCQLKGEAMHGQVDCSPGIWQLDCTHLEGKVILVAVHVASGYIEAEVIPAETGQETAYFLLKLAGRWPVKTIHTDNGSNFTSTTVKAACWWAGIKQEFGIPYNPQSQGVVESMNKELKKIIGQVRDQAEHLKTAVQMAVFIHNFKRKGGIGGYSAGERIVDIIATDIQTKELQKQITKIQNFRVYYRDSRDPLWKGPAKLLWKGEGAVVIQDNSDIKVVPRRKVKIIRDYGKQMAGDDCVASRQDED
The nature of data set [4]: Selectivity index, ratio of CC50 for human MT4 cells to EC50 for HIV13B. It is filed as toxicity, cell-based. As to conditions: read-out: Ratio CC50/EC50. The method in brief: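 Index calculated as CC50/EC50. CC50 is the concentration reducing MT-4 viability by 50%. EC50 is 50% protection against HIV-1 IIIB CPE after infection with 100–300 CCID50, across five-fold serial dilutions. Both are read by MTT assay.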

The target of data set [5] is Human immunodeficiency virus type 1 integrase (Human immunodeficiency virus 1, UniProt Q7ZJM1). The experiment in a line: Inhibition of HIV-1 integrase after 1 hr by ELISA. (ELISA stands for enzyme-linked immunosorbent assay.)
Sequence of Human immunodeficiency virus type 1 integrase (Q7ZJM1 whole entry): as the sequence (Q7ZJM1 as listed by the source) above

As a reminder, the EC50 is the midpoint of the concentration-response curve. As a reminder, the CC50 is the concentration at which the toxic effect on the cells reaches its halfway point. What is called IC50 is the midpoint of a concentration-inhibition curve. As for `CCOC(=O)/C(O)=C/C(=O)c1cn(Cc2ccc(F)cc2)c2cc(OC)c(OC)cc12`, in data set [1], the half-maximal effective concentration (EC50) is greater than 21.8 µM. The 50% cytotoxic concentration (CC50) in data set [2] was determined as 21.8 µM. The C50 in data set [3] worked out at 7.69 µM. Also, the selectivity ratio in data set [4] was less than 1. The same compound displayed an IC50 in data set [5] of 4.4 µM.

On to `Cc1nnc(C(=O)NC(C)(C)c2nc(C(=O)NCc3ccc(F)cc3)c(O)c(=O)n2C)o1`, for which the CC50 in data set [2] was greater than 18 µM.

As for `CCOC(=O)/C(O)=C/C(=O)c1cn(Cc2ccc(F)cc2)c2c(OC)c(OC)ccc12`, in data set [1], the EC50 stood at 10.4 µM. Moreover, the CC50 in data set [2] was found to be 119 µM. For the same compound, in data set [3], the C50 turned out to be 17.4 µM. Also, in data set [4], the selectivity ratio came out at 11. Besides, in data set [5], the midpoint of inhibition, the IC50, lay at 7.41 µM.

Consider `COc1cc(OC)c2c(C(=O)/C=C(\O)C(=O)O)cn(Cc3ccc(F)cc3)c2c1`, for which the EC50 in data set [1] came out at 3.2 µM. The compound also displayed a CC50 in data set [2] of 20.7 µM. Moreover, the C50 in data set [3] was determined as 0.28 µM. Moreover, the selectivity ratio in data set [4] is 6. This compound had an IC50 in data set [5] of 0.47 µM.

For the compound `COc1ccc2c(C(=O)/C=C(\O)C(=O)O)cn(Cc3ccc(F)cc3)c2c1OC`, in data set [1], the EC50 is 14.7 µM. In data set [2], this compound registered a CC50 of 130 µM. In data set [3], this compound gave a C50 of 6.37 µM. Also, in data set [4], the selectivity ratio worked out at 9. For the same compound, the IC50 in data set [5] worked out at 3.55 µM.

Turning to `COc1ccc2c(c(C(=O)/C=C(\O)C(=O)O)cn2Cc2ccc(F)cc2)c1OC`, in data set [1], the EC50 was 1.21 µM. Also, the CC50 in data set [2] came to 126 µM. In data set [3], the C50 was determined as 0.047 µM. Further, in data set [4], the selectivity ratio came out at 104. In addition, half-maximal inhibition in data set [5] (IC50) was put at 1.45 µM.

Turning to `CCOC(=O)/C(O)=C/C(=O)c1cn(Cc2ccc(F)cc2)c2ccc(OC)c(OC)c12`, the EC50 in data set [1] was determined as 3.96 µM. In data set [2], this compound had a CC50 of 111 µM. In data set [3], this compound gave a C50 of 0.015 µM. In addition, in data set [4], the selectivity ratio came to 28. Moreover, in data set [5], inhibition was half-maximal at 0.9 µM (IC50).

Turning to `COc1cccc2c1c(C(=O)/C=C(\O)C(=O)O)cn2Cc1ccc(F)cc1`, in data set [3], the C50 is 0.14 µM. Further, the selectivity ratio in data set [4] came out at 70.

For `CCOC(=O)/C(O)=C/C(=O)c1cn(Cc2ccc(F)cc2)c2cc(OC)cc(OC)c12`, in data set [1], the EC50 worked out at 2.48 µM. The CC50 in data set [2] stood at 55.4 µM. Moreover, the C50 in data set [3] was determined as 1.29 µM. Moreover, the selectivity ratio in data set [4] stood at 22. The concentration for half-maximal inhibition (IC50) in data set [5] was 2.79 µM.

For the compound `COc1cc(OC)c2c(c1)c(C(=O)/C=C(\O)C(=O)O)cn2Cc1ccc(F)cc1`, the EC50 in data set [1] is 8.51 µM. The cytotoxic concentration (CC50) in data set [2] was determined as 58.5 µM. Further, the C50 in data set [3] is 0.006 µM. Also, the selectivity ratio in data set [4] was found to be 7. Further, the IC50 in data set [5] is 0.251 µM.

As to `CCOC(=O)/C(O)=C/C(=O)c1cn(Cc2ccc(F)cc2)c2c(OC)cc(OC)cc12`, in data set [1], the EC50 was greater than 62.1 µM. The same compound yielded a CC50 in data set [2] of 62.1 µM. The C50 in data set [3] came to 34.9 µM. In data set [4], the selectivity ratio is less than 1. The compound also registered an IC50 in data set [5] of 18.1 µM.

As for `CCOC(=O)/C(O)=C/C(=O)c1cn(Cc2ccc(F)cc2)c2c(OC)ccc(OC)c12`, the C50 in data set [3] is 0.66 µM.

In the case of `COc1cc2c(C(=O)/C=C(\O)C(=O)O)cn(Cc3ccc(F)cc3)c2cc1OC`, the EC50 in data set [1] was found to be 10.5 µM. The compound also gave a CC50 in data set [2] of 65.5 µM. The compound also yielded a C50 in data set [3] of 0.119 µM. Besides, in data set [4], the selectivity ratio was 6. This compound also returned an IC50 in data set [5] of 0.547 µM.

The values above are taken from ChEMBL document CHEMBL1667799, “HIV-1 integrase strand-transfer inhibitors: design, synthesis and molecular modeling investigation” (Eur J Med Chem, 2011).
